The target of series [1] is Mitogen-activated protein kinase kinase kinase 14 (Homo sapiens) (UniProt Q99558). Put plainly: Binding affinity to wild-type human partial length NIK (L318 to P947 residues) expressed in mammalian expression system assessed as residual binding level at 1 uM by Kinomescan method relative to control.
Series [2] concerns Epidermal growth factor receptor (Homo sapiens), P00533 [UNDEFINED MUTATION]. Put plainly: Binding affinity to human partial length EGFR L747-E749del/A750P mutant expressed in bacterial expression system assessed as residual binding level at 1 uM by Kinomescan method relative to control. The essentials: (§1)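 Kinome-wide selectivity panel run by the KINOMEscan method, with the test compound at a single concentration of 1 μM. Wild-type and mutant kinases were profiled in the same screen.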
Sequence of Epidermal growth factor receptor (Homo sapiens), P00533 [UNDEFINED MUTATION] (P00533 whole entry, looked up, stated change not applied): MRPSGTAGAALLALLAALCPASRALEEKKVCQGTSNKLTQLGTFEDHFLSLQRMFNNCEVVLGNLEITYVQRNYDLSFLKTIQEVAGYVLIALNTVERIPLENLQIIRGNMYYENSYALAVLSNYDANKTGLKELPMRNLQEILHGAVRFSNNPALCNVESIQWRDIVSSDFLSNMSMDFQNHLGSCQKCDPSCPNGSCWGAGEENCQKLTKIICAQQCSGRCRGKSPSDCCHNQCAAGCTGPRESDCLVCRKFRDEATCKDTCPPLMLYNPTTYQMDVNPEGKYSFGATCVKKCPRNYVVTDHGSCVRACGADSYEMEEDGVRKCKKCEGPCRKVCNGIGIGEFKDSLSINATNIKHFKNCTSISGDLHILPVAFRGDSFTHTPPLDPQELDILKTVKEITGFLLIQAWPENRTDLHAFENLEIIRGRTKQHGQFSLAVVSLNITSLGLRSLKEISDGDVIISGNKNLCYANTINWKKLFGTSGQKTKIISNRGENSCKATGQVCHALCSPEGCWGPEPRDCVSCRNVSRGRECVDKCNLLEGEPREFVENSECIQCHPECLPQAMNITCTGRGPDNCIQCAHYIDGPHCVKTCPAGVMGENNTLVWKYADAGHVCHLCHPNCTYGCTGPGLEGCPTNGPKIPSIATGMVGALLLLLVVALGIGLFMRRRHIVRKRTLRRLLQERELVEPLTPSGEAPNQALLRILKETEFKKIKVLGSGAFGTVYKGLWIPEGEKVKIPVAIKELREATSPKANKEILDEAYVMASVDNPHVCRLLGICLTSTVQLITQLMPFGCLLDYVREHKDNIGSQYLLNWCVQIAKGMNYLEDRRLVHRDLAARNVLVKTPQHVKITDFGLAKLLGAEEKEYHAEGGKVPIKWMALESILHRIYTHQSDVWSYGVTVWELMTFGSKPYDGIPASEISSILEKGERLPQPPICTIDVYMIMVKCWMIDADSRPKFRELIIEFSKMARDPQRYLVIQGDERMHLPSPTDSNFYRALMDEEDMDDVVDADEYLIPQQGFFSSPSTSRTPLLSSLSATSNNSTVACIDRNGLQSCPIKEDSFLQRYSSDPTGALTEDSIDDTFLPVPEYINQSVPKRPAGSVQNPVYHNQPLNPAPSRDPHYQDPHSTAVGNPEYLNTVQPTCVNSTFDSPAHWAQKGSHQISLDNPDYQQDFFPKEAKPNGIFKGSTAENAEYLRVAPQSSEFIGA

The target of series [3] is Serine/threonine-protein kinase Nek1 (Homo sapiens) (UniProt Q96PY6). Put plainly: Binding affinity to wild-type human partial length NEK1 (M1 to K278 residues) expressed in bacterial expression system assessed as residual binding level at 1 uM by Kinomescan method relative to control.
The target in series [4] is Vascular endothelial growth factor receptor 1 (Homo sapiens) (UniProt P17948). Briefly: Binding affinity to wild-type human partial length FLT1 (R781 to F1239 residues) expressed in bacterial expression system assessed as residual binding level at 1 uM by Kinomescan method relative to control.
In series [5] the target is Mitogen-activated protein kinase kinase kinase kinase 2 (Homo sapiens) (UniProt Q12851). Put plainly: Binding affinity to wild-type human partial length MAP4K2 (M1 to G318 residues) expressed in mammalian expression system assessed as residual binding level at 1 uM by Kinomescan method relative to control.
Sequence of Mitogen-activated protein kinase kinase kinase kinase 2 (Homo sapiens) (Q12851 whole entry, the tested form may be a part): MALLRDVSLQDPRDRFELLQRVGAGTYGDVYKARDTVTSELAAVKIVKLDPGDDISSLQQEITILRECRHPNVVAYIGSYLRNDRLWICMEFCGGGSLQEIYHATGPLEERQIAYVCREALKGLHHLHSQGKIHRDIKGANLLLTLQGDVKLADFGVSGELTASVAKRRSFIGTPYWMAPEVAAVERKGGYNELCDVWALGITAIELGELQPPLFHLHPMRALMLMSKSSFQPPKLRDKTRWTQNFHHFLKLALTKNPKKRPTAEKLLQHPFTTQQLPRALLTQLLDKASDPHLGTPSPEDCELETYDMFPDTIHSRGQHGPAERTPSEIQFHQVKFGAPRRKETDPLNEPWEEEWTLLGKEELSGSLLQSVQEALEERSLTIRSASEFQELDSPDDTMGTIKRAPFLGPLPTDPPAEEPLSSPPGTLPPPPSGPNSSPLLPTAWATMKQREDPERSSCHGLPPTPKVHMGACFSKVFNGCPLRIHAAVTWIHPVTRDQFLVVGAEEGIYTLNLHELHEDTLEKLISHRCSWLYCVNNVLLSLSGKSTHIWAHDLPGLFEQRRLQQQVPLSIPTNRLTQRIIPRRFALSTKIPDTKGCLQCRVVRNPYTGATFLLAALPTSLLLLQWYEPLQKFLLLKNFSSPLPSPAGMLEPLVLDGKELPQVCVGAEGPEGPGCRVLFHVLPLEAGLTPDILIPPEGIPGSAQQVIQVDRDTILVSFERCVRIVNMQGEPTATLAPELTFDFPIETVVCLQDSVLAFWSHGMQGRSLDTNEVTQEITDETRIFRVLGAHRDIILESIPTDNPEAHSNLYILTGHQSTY
Series [6] has as its target Mitogen-activated protein kinase kinase kinase 11 (Homo sapiens) (UniProt Q16584). Briefly: Binding affinity to wild-type human partial length MLK3 (I77 to W399 residues) expressed in bacterial expression system assessed as residual binding level at 1 uM by Kinomescan method relative to control.
The target in series [7] is Ribosomal protein S6 kinase alpha-3 (Homo sapiens) (UniProt P51812). Briefly: Binding affinity to wild-type human partial length C-terminal RSK2 kinase domain 2 (V402 to S715 residues) expressed in mammalian expression system assessed as residual binding level at 1 uM by Kinomescan method relative to control.
Sequence of Ribosomal protein S6 kinase alpha-3 (Homo sapiens) (P51812 whole entry, the tested form may be a part): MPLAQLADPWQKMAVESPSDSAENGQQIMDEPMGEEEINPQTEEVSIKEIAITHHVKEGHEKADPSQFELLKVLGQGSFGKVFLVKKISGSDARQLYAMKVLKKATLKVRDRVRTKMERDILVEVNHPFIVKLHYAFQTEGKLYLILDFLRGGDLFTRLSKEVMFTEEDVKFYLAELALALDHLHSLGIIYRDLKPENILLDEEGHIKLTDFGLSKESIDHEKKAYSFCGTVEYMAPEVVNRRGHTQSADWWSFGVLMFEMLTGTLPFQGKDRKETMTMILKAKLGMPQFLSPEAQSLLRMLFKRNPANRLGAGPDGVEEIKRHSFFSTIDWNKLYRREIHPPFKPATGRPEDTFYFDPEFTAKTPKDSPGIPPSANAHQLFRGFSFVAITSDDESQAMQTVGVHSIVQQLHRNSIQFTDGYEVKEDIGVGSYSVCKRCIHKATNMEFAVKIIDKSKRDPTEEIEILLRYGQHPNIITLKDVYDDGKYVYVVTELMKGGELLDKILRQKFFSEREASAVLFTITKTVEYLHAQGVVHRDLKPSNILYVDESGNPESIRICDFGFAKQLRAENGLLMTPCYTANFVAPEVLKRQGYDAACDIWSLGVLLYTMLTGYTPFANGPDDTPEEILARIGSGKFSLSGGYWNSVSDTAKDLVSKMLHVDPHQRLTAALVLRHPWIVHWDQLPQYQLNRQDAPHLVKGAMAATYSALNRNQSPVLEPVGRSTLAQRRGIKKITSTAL
Series [8] has as its system eIF-2-alpha kinase GCN2 (Homo sapiens), Q9P2K8 [S808G]. Briefly: Binding affinity to wild-type human partial length GCN2 kinase domain 2 (R585 to T1018 residues) S808G mutant expressed in bacterial expression system assessed as residual binding level at 1 uM by Kinomescan method relative to control.
Series [9] addresses Mitogen-activated protein kinase kinase kinase kinase 4 (Homo sapiens) (UniProt O95819). Briefly: Binding affinity to wild-type human partial length MAP4K4 (M1 to R310 residues) expressed in bacterial expression system assessed as residual binding level at 1 uM by Kinomescan method relative to control.
For series [10], the target named is Cyclin-dependent kinase-like 5 (Homo sapiens) (UniProt O76039). Put plainly: Binding affinity to wild-type human partial length CDKL5 (M1 to S337 residues) expressed in mammalian expression system assessed as residual binding level at 1 uM by Kinomescan method relative to control.
For series [11], the target named is RAC-beta serine/threonine-protein kinase (Homo sapiens) (UniProt P31751). Put plainly: Binding affinity to wild-type human partial length AKT2 expressed in bacterial expression system assessed as residual binding level at 1 uM by Kinomescan method relative to control.
Sequence of RAC-beta serine/threonine-protein kinase (Homo sapiens) (P31751 whole entry, the tested form may be a part): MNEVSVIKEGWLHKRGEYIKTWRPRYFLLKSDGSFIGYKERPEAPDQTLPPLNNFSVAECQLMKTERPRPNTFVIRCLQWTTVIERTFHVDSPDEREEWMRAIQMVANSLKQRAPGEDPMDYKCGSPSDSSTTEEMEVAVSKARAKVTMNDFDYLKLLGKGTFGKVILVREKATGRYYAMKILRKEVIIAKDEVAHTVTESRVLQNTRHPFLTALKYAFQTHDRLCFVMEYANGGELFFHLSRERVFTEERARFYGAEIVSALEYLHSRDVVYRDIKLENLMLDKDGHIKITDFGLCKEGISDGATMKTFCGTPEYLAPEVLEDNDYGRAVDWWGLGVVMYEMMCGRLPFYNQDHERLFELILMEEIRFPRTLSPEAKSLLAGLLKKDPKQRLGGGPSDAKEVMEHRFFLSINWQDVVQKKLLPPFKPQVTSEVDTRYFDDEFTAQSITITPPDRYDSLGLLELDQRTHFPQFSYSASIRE
Series [12] addresses Testis-specific serine/threonine-protein kinase 1 (Homo sapiens) (UniProt Q9BXA7). Briefly: Binding affinity to wild-type human full length TSSK1B (M1 to Q367 residues) expressed in bacterial expression system assessed as residual binding level at 1 uM by Kinomescan method relative to control.
The target of series [13] is Serine/threonine-protein kinase PLK2 (Homo sapiens) (UniProt Q9NYY3). Put plainly: Binding affinity to wild-type human partial length PLK2 (H58 to F354 residues) expressed in mammalian expression system assessed as residual binding level at 1 uM by Kinomescan method relative to control.
Series [14] concerns the target 3-phosphoinositide-dependent protein kinase 1 (Homo sapiens) (UniProt O15530). Briefly: Binding affinity to wild-type human full length PDPK1 (M1 to Q556 residues) expressed in bacterial expression system assessed as residual binding level at 1 uM by Kinomescan method relative to control. The essentials: (§2)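 Single-point kinome-wide KINOMEscan binding panel, test compound at 1 μM, run by the provider's standard protocol.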

Series [15] can be described thus: Drug uptake in mouse lung at 2 mg/kg, iv after 8 hrs. Particulars: read-out: Drug uptake. In kind it is ADME, organism-based.
In series [16] the target is Tyrosine-protein kinase TXK (Homo sapiens) (UniProt P42681). Put plainly: Binding affinity to wild-type human partial length TXK (L238 to W527 residues) expressed in bacterial expression system assessed as residual binding level at 1 uM by Kinomescan method relative to control.
Series [17] concerns the target Serine/threonine-protein kinase TBK1 (Homo sapiens) (UniProt Q9UHD2). Put plainly: Binding affinity to wild-type human full length TBK1 (M1 to L729 residues) expressed in mammalian expression system assessed as residual binding level at 1 uM by Kinomescan method relative to control.
The target in series [18] is Mitogen-activated protein kinase kinase kinase kinase 5 (Homo sapiens) (UniProt Q9Y4K4). Briefly: Binding affinity to wild-type human partial length MAP4K5 (M1 to P297 residues) expressed in bacterial expression system assessed as residual binding level at 1 uM by Kinomescan method relative to control.
Series [19] concerns the target Mitogen-activated protein kinase 12 (Homo sapiens) (UniProt P53778). Briefly: Binding affinity to wild-type human full length p38-gamma (M1 to L367 residues) expressed in mammalian expression system assessed as residual binding level at 1 uM by Kinomescan method relative to control.
In series [20] the target is Calcium/calmodulin-dependent protein kinase type 1G (Homo sapiens) (UniProt Q96NX5). Put plainly: Binding affinity to wild-type human partial length CAMK1G (M1 to A342 residues) expressed in bacterial expression system assessed as residual binding level at 1 uM by Kinomescan method relative to control.
The target of series [21] is Glycogen synthase kinase-3 alpha (Homo sapiens) (UniProt P49840). Briefly: Binding affinity to wild-type human full length GSK3A (M1 to S483 residues) expressed in bacterial expression system assessed as residual binding level at 1 uM by Kinomescan method relative to control. The method in brief: as §2
For series [22], the target named is Protein kinase C delta type (Homo sapiens) (UniProt Q05655). Briefly: Binding affinity to wild-type human partial length PRKCD (Q328 to D676 residues) expressed in bacterial expression system assessed as residual binding level at 1 uM by Kinomescan method relative to control.
Series [23] concerns the target STE20/SPS1-related proline-alanine-rich protein kinase (Homo sapiens) (UniProt Q9UEW8). Briefly: Binding affinity to wild-type human partial length STK39 (P43 to I357 residues) expressed in mammalian expression system assessed as residual binding level at 1 uM by Kinomescan method relative to control.
Series [24] relates to Epidermal growth factor receptor (Homo sapiens), P00533 [UNDEFINED MUTATION]. Put plainly: Binding affinity to human partial length EGFR E746-A750del mutant expressed in bacterial expression system assessed as residual binding level at 1 uM by Kinomescan method relative to control. The essentials:
as §1

Sequence of Mitogen-activated protein kinase kinase kinase 14 (Homo sapiens) (Q99558 whole entry, looked up, the tested form may be a part): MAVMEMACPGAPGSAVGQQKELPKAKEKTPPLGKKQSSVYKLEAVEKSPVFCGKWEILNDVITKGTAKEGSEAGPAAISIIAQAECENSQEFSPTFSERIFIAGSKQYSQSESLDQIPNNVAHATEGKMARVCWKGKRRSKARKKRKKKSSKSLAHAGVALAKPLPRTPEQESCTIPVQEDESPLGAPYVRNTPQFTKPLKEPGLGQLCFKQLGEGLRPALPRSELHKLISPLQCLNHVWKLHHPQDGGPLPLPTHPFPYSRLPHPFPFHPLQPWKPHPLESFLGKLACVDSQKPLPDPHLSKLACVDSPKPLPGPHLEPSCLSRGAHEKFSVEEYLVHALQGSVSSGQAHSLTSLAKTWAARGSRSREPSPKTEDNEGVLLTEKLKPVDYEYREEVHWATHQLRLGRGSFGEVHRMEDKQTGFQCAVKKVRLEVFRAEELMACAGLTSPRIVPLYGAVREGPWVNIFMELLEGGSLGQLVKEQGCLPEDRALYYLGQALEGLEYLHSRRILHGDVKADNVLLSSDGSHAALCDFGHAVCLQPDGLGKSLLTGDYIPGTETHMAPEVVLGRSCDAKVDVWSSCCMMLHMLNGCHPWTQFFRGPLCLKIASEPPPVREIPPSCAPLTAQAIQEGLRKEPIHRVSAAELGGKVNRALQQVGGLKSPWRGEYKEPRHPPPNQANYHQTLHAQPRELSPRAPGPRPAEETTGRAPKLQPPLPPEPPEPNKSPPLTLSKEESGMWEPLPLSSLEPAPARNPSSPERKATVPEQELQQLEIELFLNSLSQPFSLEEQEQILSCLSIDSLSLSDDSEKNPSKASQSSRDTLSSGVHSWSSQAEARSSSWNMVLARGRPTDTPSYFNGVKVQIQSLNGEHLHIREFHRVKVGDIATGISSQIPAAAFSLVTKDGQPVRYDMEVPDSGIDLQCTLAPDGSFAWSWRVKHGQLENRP
Sequence of Mitogen-activated protein kinase kinase kinase 11 (Homo sapiens) (Q16584 whole entry, looked up, the tested form may be a part): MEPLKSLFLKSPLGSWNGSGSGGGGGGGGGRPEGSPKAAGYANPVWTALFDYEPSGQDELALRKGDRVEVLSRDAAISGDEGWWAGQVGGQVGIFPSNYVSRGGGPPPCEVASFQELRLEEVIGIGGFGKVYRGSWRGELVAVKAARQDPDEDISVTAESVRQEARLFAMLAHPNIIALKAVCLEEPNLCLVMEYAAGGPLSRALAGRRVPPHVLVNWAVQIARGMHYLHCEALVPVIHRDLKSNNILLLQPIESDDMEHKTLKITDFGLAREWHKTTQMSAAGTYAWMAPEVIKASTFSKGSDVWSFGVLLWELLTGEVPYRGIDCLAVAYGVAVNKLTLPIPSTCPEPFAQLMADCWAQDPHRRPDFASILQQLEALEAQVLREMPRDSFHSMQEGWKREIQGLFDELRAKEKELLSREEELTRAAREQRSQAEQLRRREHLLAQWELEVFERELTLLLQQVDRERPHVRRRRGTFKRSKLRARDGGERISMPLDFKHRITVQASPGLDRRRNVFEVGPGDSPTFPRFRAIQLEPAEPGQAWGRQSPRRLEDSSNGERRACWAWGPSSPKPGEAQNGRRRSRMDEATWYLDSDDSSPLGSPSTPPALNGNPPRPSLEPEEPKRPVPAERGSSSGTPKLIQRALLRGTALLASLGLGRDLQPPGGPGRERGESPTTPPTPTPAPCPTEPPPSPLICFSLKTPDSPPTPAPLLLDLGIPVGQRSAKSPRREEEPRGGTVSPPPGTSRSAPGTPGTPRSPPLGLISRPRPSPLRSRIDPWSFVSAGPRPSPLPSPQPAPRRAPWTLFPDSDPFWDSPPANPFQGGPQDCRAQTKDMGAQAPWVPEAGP

As to `C=CC(=O)Nc1cc(Nc2ncc(Cl)c(Nc3ccccc3S(=O)(=O)C(C)C)n2)c(OC)cc1N(C)CCN(C)C`, the Activity came out at 91% in [1]; 0% in series [2]; 68% in series [3]; 47% in series [4]; 77% in [5]; 82% in [6]. Besides, the Activity is 75% in series [7]; 91% in [8]; 87% in [9]; 91% in [10]; 94% in series [11]; 12% in series [12]. The Activity stood at 87% in series [13]; 94% in series [14]; 0.65% in series [16]; 21% in series [17]; 66% in series [18]; 56% in series [19]. Besides, the Activity was found to be 45% in [20]; 99% in series [21]; 64% in series [22]; 20% in series [23]; 12% in series [24]. The concentration at 8 h in [15] was 110 nM.
